Key:
Rattus norvegicus [1] = assay: Serum concentration in fasted Sprague-Dawley rat at 15 mg/kg, po after 6 hrs; settings: in vivo
Rattus norvegicus [2] = assay: Serum concentration in fasted Sprague-Dawley rat at 7.5 mg/kg, po after 6 hrs; settings: in vivo
Rattus norvegicus [3] = assay: Toxicity in carrageenan-induced paw edema Sprague-Dawley rat model assessed as increase in blood glucose level at 30 mg/kg, po measured […] by glucometer; format: organism-based; design: dose 30 mg/kg, route oral; settings: in vivo
Summary of the method: (§1)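 Carrageenan paw edema rats (male SD, fasted, single oral dose, carrageenan 2 h postdose). Blood glucose was read by glucometer on tail-nick samples, at baseline and 5 h after dosing.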

Rattus norvegicus [4] = assay: Serum concentration in fasted Sprague-Dawley rat at 30 mg/kg, po after 6 hrs; settings: in vivo
Rattus norvegicus [5] = assay: Toxicity in fasted Sprague-Dawley rat assessed as induction of TAT activity in liver homogenates at 7.5 to 30 mg/kg, po after 6 hrs; format: organism-based; design: dose 7.5-30 mg/kg, route oral; settings: in vivo
Summary of the method: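 Male SD rats, fasted, single oral dose. Liver was biopsied 6 h postdose, snap frozen, homogenised in 150 mM KCl and centrifuged. Protein-normalised supernatants were assayed for TAT activity, read as OD at 340 nm. Values are given as % of TAT activity in prednisolone-treated (30 mg/kg) rats.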

Rattus norvegicus [6] = assay: Antiinflammatory activity in po dosed carrageenan-induced paw edema Sprague-Dawley rat model assessed as inhibition of hind paw swelling after 5 hrs post carrageenan challenge; format: functional
Summary of the method: (§2)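 Male SD rats, fasted overnight plus up to 6 h more. Baseline hind paw volume taken by water plethysmometer. A single oral dose was given in a biologically acceptable medium. 2 h later, under anaesthesia, 1% carrageenan in PBS was injected subcutaneously into both hind paws. Volume was read 3 h post challenge, and swelling was taken as post-challenge minus baseline.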

Rattus norvegicus [7] = assay: Antiinflammatory activity against carrageenan-induced paw edema Sprague-Dawley rat model assessed as inhibition of hind paw swelling at 30 mg/kg, po measured after 5 hrs post carrageenan challenge; format: functional; settings: Rattus norvegicus, Sprague-Dawley, po, 5 h
Summary of the method: as §2

Rattus norvegicus [8] = assay: Antiinflammatory activity against carrageenan-induced paw edema Sprague-Dawley rat model assessed as inhibition of hind paw swelling at 100 mg/kg, po measured after 5 hrs post carrageenan challenge; format: functional
Summary of the method: as §2

Rattus norvegicus [9] = assay: Toxicity in carrageenan-induced paw edema Sprague-Dawley rat model assessed as increase in blood glucose level at 100 mg/kg, po measured […] by glucometer; format: organism-based; design: dose 100 mg/kg, route oral; settings: in vivo
Summary of the method: as §1

Rattus norvegicus [10] = assay: Antiinflammatory activity against carrageenan-induced paw edema Sprague-Dawley rat model assessed as inhibition of hind paw swelling at 50 mg/kg administered as po single dose after 5 hrs post carrageenan challenge; format: functional
Summary of the method: as §2

Rattus norvegicus [11] = assay: Toxicity in carrageenan-induced paw edema Sprague-Dawley rat model assessed as increase in blood glucose level at 50 mg/kg, po measured […] by glucometer; format: organism-based; design: dose 50 mg/kg, route oral; settings: in vivo
Summary of the method: as §1

Row | serum concentration (Rattus norvegicus [1]) [nM] | serum concentration (Rattus norvegicus [2]) [nM] | serum concentration (Rattus norvegicus [4]) [nM] | SMILES | Activity (Rattus norvegicus [3]) [%] | Activity (Rattus norvegicus [5]) | Activity (Rattus norvegicus [6]) | ED50 (Rattus norvegicus [6]) [mg/kg] | inhibition in vivo at 30 mg/kg (Rattus norvegicus [7]) [%] | inhibition in vivo at 100 mg/kg (Rattus norvegicus [8]) [%] | Activity (Rattus norvegicus [9]) | inhibition in vivo at 50 mg/kg (Rattus norvegicus [10]) [%] | Activity (Rattus norvegicus [11]) [%]
1 | 157 | 59 | 311 | CC(C)(C(=O)Nc1nncs1)[C@H]1c2ccccc2Oc2cc(O)ccc21 | < 1 | Non-toxic | Dose-dependent effect | 44 | 56 | – | – | – | –
2 | – | – | – | CC(C)(C(=O)Nc1nccs1)[C@@H](c1ccccc1)c1ccc(O)cc1 | – | – | – | – | – | 46 | Non-toxic | – | –
3 | – | – | – | CC(C)(C(=O)Nc1nccs1)[C@@H](c1ccccc1)c1ccc(O)c(F)c1 | – | – | Dose-dependent effect | 45 | – | – | – | 61 | < 1

Source: ChEMBL document CHEMBL1799968, “Dimethyl-diphenyl-propanamide derivatives as nonsteroidal dissociated glucocorticoid receptor agonists” (J Med Chem, 2010)
